Calls of active or inactive are those of the source. The rule behind the calls is not given here.
Experiments:
[1] = system: J82; test: Cell cycle arrest in human J82 cells assessed as accumulation at S phase at 5 uM after 48 hrs by propidium iodide staining based FACS analysis (reference value: 46.79 %); type: functional
Summary of the method: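 Cells treated with 1−10 μM for 48 h, trypsinized, and fixed in 70% ethanol. Stained with 50 μg/mL propidium iodide and phase distribution analyzed by flow cytometry. Mean ± SD from three independent measurements.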

[2] = system: T-24; test: Effect on cell cycle distribution in human T24 cells assessed as live cells at 10 uM after 1 hr by Annexin V-FITC/propidium iodide staining based FACS analysis (reference value: 98.3%); type: functional
[3] = system: T-24; test: Induction of apoptosis in human T24 cells assessed as necrotic cells at 5 uM by Annexin V-FITC/propidium iodide based flow cytometric analysis (reference value: 8.53%); type: functional
[4] = system: Mus musculus; test: Effect on p53 expression in BALB/C nude mouse xenografted with human T24 cells at 6 to 12 mg/kg, ip administered every 2 days for 16 days by immunoblot analysis

CN(C)CCNc1nn2c(=O)c3cc(Br)ccc3nc2c2ccccc12 gave an Activity [1] of 44.01%, an Activity [2] of 86.6% and an Activity [3] of 0.661%. The Activity [4] was “inactive”.

Source: ChEMBL document CHEMBL4017491, “Phthalazino[1,2-b]quinazolinones as p53 Activators: Cell Cycle Arrest, Apoptotic Response and Bak-Bcl-xl Complex Reorganization in Bladder Cancer Cells” (J Med Chem, 2017)
